Experimental data from article PMC4238798 (Biochemistry, 2014).

Tests used:
[1] = biological target: T1, RePC (Rhizobium etli pyruvate carboxylase) (Rhizobium etli, UniProt Q2K340); test: malate dehydrogenase-coupled pyruvate carboxylation assay, global fit; assay type: biochemical
T1 sequence (Q2K340 1-1154): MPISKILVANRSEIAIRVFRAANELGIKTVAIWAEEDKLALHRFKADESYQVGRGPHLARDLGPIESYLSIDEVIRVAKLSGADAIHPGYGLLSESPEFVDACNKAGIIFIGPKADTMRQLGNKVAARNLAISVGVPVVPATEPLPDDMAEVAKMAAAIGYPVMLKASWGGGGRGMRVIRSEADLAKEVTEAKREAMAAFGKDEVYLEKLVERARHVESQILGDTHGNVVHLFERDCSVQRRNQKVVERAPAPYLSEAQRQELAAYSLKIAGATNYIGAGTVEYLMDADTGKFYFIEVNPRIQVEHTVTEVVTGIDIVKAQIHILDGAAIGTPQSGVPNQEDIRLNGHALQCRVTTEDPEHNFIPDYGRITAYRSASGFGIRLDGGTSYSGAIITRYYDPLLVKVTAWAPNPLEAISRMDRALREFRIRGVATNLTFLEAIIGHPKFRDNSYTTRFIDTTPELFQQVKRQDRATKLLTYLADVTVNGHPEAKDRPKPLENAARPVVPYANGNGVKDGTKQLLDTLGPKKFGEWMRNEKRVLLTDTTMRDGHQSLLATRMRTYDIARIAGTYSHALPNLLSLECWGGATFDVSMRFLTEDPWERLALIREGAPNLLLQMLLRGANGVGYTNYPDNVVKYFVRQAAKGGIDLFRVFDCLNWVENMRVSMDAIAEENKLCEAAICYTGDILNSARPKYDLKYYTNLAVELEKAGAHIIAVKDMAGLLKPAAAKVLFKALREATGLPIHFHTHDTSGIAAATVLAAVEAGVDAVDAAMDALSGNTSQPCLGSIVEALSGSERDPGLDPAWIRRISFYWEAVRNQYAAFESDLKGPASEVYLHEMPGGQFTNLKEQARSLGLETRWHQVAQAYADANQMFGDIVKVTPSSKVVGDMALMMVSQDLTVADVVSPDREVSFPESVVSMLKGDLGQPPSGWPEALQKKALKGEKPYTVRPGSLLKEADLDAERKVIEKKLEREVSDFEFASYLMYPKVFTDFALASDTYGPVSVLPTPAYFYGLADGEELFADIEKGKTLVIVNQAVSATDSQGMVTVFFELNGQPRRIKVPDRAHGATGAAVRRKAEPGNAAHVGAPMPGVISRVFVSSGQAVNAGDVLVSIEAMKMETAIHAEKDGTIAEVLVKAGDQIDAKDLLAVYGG

[2] = biological target: T1, RePC (Rhizobium etli pyruvate carboxylase); test: malate dehydrogenase-coupled pyruvate carboxylation assay; assay type: biochemical
Summary of the method: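 N-terminally His-tagged R. etli enzyme, expressed in E. coli BL21(DE3). NADH oxidation followed, with oxaloacetate converted to malate by 5 units of malate dehydrogenase. Run at 30 °C in 0.1 M Tris-HCl pH 7.8 with 20 mM NaHCO3, 6 mM MgCl2, 1 mM MgATP, 0.2 mM NADH and 10 mM pyruvate. Activator varied 0–150 μM at 0–8 mM L-aspartate. kapp = initial velocity/enzymic biotin. Hill-equation nonlinear least-squares fit gives the activation constant.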

Ki [1] [µM]	EC50 [2] [µM]	Compound
1260 ± 80	–	N[C@@H](CC(=O)O)C(=O)O [L-aspartate]
–	7.3 ± 0.9	CC(=O)SCCNC(=O)CCNC(=O)[C@H](O)C(C)(C)COP(=O)(O)OP(=O)(O)OC[C@H]1O[C@@H](n2cnc3c(N)ncnc32)[C@H](O)[C@@H]1OP(=O)(O)O [acetyl-CoA]
